Source: ChEMBL document CHEMBL3862036, “Biphenyl Pyridazinone Derivatives as Inhaled PDE4 Inhibitors: Structural Biology and Structure-Activity Relationships” (J Med Chem, 2016)

Legend:
[1] = Drug metabolism in human liver S9 fraction assessed as sulfonation in presence of PAPS and UDPGA incubated for 20 mins; assay type: ADME, subcellular; settings: read-out: Drug metabolism
[2] = Drug metabolism in human liver S9 fraction assessed as glucuronidation in presence of PAPS and UDPGA incubated for 20 mins; assay type: ADME, subcellular; settings: read-out: Drug metabolism
[3] = Inhibition of PDE4 in human whole blood assessed as reduction in LPS-induced TNFalpha production incubated for 24 hrs by ELISA; assay type: tissue-based
Summary of the method: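 Human whole blood was preincubated with LPS (final 1 μg/mL) for 10 min at 37 °C with rocking. 200 μL was added to wells holding increasing inhibitor concentrations in 100% DMSO. Plates were incubated 24 h at 37 °C under agitation, then placed on ice, diluted with PBS and centrifuged at 800g, 4 °C, for 15 min before TNF-α measurement.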

[4] = Inhibition of PDE4 in PBMC (unknown origin) assessed as reduction in LPS-induced TNFalpha production incubated for 24 hrs by ELISA; settings: Homo sapiens
Adenosine receptor A1 = target: T1, Adenosine receptor A1 (Homo sapiens, UniProt P30542); assay: Antagonist activity at adenosine A1 receptor (unknown origin)
T1 sequence (P30542 whole entry): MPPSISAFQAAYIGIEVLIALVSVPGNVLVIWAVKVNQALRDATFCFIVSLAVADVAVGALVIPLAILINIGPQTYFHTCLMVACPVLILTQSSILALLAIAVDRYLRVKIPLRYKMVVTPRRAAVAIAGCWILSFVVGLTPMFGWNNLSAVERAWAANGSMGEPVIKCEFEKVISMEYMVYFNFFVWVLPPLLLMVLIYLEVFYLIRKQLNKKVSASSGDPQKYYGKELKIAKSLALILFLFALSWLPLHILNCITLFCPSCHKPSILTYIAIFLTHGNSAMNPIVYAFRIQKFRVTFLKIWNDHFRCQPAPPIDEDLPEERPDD

Adenosine receptor A2b = target: T2, Adenosine receptor A2b (Homo sapiens, UniProt P29275); assay: Antagonist activity at adenosine A2b receptor (unknown origin)
T2 sequence (P29275 whole entry): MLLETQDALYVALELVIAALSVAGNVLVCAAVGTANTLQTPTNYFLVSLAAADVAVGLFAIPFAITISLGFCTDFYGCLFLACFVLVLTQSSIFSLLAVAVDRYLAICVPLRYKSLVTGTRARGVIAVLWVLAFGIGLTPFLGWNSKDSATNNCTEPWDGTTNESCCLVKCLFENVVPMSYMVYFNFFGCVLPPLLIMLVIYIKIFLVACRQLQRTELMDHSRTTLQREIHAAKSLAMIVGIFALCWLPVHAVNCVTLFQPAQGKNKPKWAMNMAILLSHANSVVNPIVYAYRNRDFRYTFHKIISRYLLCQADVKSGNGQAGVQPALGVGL

Adenosine receptor A2a = Adenosine receptor A2a (Homo sapiens, UniProt P29274); assay: Antagonist activity at adenosine A2a receptor (unknown origin)
Adenosine receptor A2a, sequence (P29274 whole entry): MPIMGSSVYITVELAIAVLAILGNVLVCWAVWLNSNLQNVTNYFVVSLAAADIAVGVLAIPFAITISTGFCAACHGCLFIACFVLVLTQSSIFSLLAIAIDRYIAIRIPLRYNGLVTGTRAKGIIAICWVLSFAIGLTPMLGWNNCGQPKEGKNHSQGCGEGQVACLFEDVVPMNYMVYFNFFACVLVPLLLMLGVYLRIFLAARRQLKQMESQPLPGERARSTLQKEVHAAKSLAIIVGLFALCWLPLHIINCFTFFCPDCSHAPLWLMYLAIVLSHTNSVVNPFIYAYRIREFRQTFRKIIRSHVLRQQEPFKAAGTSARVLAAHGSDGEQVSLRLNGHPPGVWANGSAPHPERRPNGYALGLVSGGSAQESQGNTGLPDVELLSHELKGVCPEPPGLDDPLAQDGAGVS

Rattus norvegicus [5] = assay: Anti-inflammatory activity in Sprague-Dawley rat assessed as inhibition of LPS-induced neutrophilia at 1000 ug/kg, it administered as suspension with Penn-Century micro-sprayer aerosolizer dosed 1 hrs before LPS challenge and measured 5 hrs post dose; assay type: functional; settings: inhaled or nasal
Summary of the method: (§1)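 Suspensions in PBS/0.2% Tween 80 were homogenized, with lower doses made by 1:10 dilutions. 0.2 mL was given intratracheally by MicroSprayer to isoflurane-anesthetized fasted male Sprague-Dawley rats (230–280 g). At 1 or 18 h, rats received nebulized LPS (30 mL of a 1:100 PBS dilution of 100 mg/10 mL stock) over 40 min. Four hours later, BAL neutrophils were counted by flow cytometry.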

Rattus norvegicus [6] = assay: Anti-inflammatory activity in Sprague-Dawley rat assessed as inhibition of LPS-induced neutrophilia at 1000 ug/kg, it administered as suspension with Penn-Century micro-sprayer aerosolizer dosed 18 hrs before LPS challenge and measured 22 hrs post dose; assay type: functional; settings: inhaled or nasal; summary of the method: as §1
Rattus norvegicus [7] = assay: Anti-inflammatory activity in Sprague-Dawley rat assessed as inhibition of LPS-induced neutrophilia at 100 ug/kg, it administered as suspension with Penn-Century micro-sprayer aerosolizer dosed 18 hrs before LPS challenge and measured 22 hrs post dose; assay type: functional; settings: inhaled or nasal; summary of the method: as §1
[8] = Basicity constant, pKB of the compound; assay type: physicochemical
Rattus norvegicus [9] = assay: Anti-inflammatory activity in Sprague-Dawley rat assessed as inhibition of LPS-induced neutrophilia at 100 ug/kg, it administered as suspension with Penn-Century micro-sprayer aerosolizer dosed 1 hrs before LPS challenge and measured 5 hrs post dose; assay type: functional; settings: inhaled or nasal; summary of the method: as §1
Rattus norvegicus [10] = assay: Anti-inflammatory activity in Sprague-Dawley rat assessed as inhibition of LPS-induced neutrophilia at 10 to 1000 ug/kg, it administered as suspension with Penn-Century micro-sprayer aerosolizer dosed 1 hrs before LPS challenge and measured 5 hrs post dose; assay type: functional; settings: inhaled or nasal; summary of the method: as §1
[11] = Pro-inflammatory activity in Sprague-Dawley rat assessed as induction of neutrophilia at 1000 ug/kg, it administered as dry powder with lactose carrier through Penn-Century insufflator; settings: in vivo, inhaled_or_intranasal, 1 mg/kg
Rattus norvegicus [12] = assay: Anti-inflammatory activity in Sprague-Dawley rat assessed as inhibition of LPS-induced neutrophilia at 300 ug/kg, it administered as suspension with Penn-Century micro-sprayer aerosolizer dosed 18 hrs before LPS challenge and measured 22 hrs post dose; assay type: functional; settings: inhaled or nasal; summary of the method: as §1
Rattus norvegicus [13] = assay: Anti-inflammatory activity in Sprague-Dawley rat assessed as inhibition of LPS-induced neutrophilia at 30 ug/kg, it administered as suspension with Penn-Century micro-sprayer aerosolizer dosed 18 hrs before LPS challenge and measured 22 hrs post dose; assay type: functional; settings: inhaled or nasal; summary of the method: as §1
Rattus norvegicus [14] = assay: Anti-inflammatory activity in Sprague-Dawley rat assessed as inhibition of LPS-induced neutrophilia at 1000 ug/kg, it administered as dry powder with lactose carrier through Penn-Century insufflator dosed 1 hrs before LPS challenge and measured 5 hrs post dose; assay type: functional
Summary of the method: (§2)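 Compounds were micronized, comixed with lactose, and 5 mg of the mixture was insufflated intratracheally into isoflurane-anesthetized fasted male Sprague-Dawley rats (230–280 g). LPS aerosol (30 mL of a 1:100 PBS dilution of 100 mg/10 mL stock) was nebulized for 40 min at 1 or 18 h post-dose. BAL was taken 4 h later and neutrophils counted by flow cytometry. Controls: lactose alone, lactose+LPS, fluticasone (10% in lactose).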

Rattus norvegicus [15] = assay: Anti-inflammatory activity in Sprague-Dawley rat assessed as inhibition of LPS-induced neutrophilia at 1000 ug/kg, it administered as dry powder with lactose carrier through Penn-Century insufflator dosed 18 hrs before LPS challenge and measured 22 hrs post dose; assay type: functional; summary of the method: as §2
Rattus norvegicus [16] = assay: Anti-inflammatory activity in Sprague-Dawley rat assessed as inhibition of LPS-induced neutrophilia at 10 to 1000 ug/kg, it administered as suspension with Penn-Century micro-sprayer aerosolizer dosed 18 hrs before LPS challenge and measured 22 hrs post dose; assay type: functional; settings: inhaled or nasal; summary of the method: as §1
Rattus norvegicus [17] = assay: Anti-inflammatory activity in Sprague-Dawley rat assessed as inhibition of LPS-induced neutrophilia at 100 ug/kg, it administered as dry powder with lactose carrier through Penn-Century insufflator dosed 1 hrs before LPS challenge and measured 5 hrs post dose; assay type: functional; summary of the method: as §2
Rattus norvegicus [18] = assay: Anti-inflammatory activity in Sprague-Dawley rat assessed as inhibition of LPS-induced neutrophilia at 2000 ug/kg, it administered as dry powder with lactose carrier through Penn-Century insufflator dosed 18 hrs before LPS challenge and measured 22 hrs post dose; assay type: functional; summary of the method: as §2
Rattus norvegicus [19] = assay: Anti-inflammatory activity in Sprague-Dawley rat assessed as inhibition of LPS-induced neutrophilia at 10 to 1000 ug/kg, it administered as dry powder with lactose carrier through Penn-Century insufflator dosed 1 hrs before LPS challenge and measured 5 hrs post dose; assay type: functional; summary of the method: as §2

Compound | metabolised at 20 min [1] | metabolised at 20 min [2] | IC50 [3] | IC50 [4] | IC50 (Adenosine receptor A1) | IC50 (Adenosine receptor A2b) | IC50 (Adenosine receptor A2a) | inhibition in vivo at 1 mg/kg (Rattus norvegicus [6]) | inhibition in vivo at 0.1 mg/kg (Rattus norvegicus [9]) | ED50 (Rattus norvegicus [10]) | fold change (FC) [11] | inhibition in vivo at 1 mg/kg (Rattus norvegicus [15]) | further results
CCn1nc(-c2cccc(-c3ccc(O)cc3)c2)cc(NC(=O)Nc2c(Cl)cncc2Cl)c1=O | 0.3% | 2% | 117 nM | 0.9 nM | – | – | – | – | – | – | – | – | –
CCn1nc(-c2cccc(-c3cncc(O)c3)c2)cc(NC(=O)Nc2c(Cl)cncc2Cl)c1=O | 16% | 36% | 64 nM | 0.29 nM | 11 nM | 111 nM | 333 nM | 23% | – | – | – | – | inhibition in vivo at 1 mg/kg (Rattus norvegicus [5]): 58%
CCn1nc(-c2cccc(-c3cccc(C(=O)NCCN4CCNCC4)c3)c2)cc(NC(=O)Nc2c(Cl)cncc2Cl)c1=O | – | – | 125 nM | 0.34 nM | 2 nM | – | 9 nM | – | 62% | – | – | – | inhibition in vivo at 0.1 mg/kg (Rattus norvegicus [7]): 40%; pKb [8]: 9.8
CCn1nc(-c2cccc(-c3ccc(O)c(F)c3)c2)cc(NC(=O)Nc2c(Cl)cncc2Cl)c1=O | 3% | 6% | 93 nM | 2.4 nM | – | – | – | – | – | 0.342 mg/kg | – | – | –
CCn1nc(-c2cccc(-c3cccc(C(=O)NCCN4CCCCC4)c3)c2)cc(NC(=O)Nc2c(Cl)cncc2Cl)c1=O | – | – | 81 nM | 0.43 nM | 6 nM | 169 nM | 22 nM | – | 66% | – | 1.1 | – | pKb [8]: 11.2
CCNC(=O)c1cc(C(=O)NCCCN(C)C)cc(-c2cccc(-c3cc(NC(=O)Nc4c(Cl)cncc4Cl)c(=O)n(CC)n3)c2)c1 | – | – | – | 0.36 nM | 537 nM | 368 nM | > 1000 nM | – | – | 0.018 mg/kg | – | – | inhibition in vivo at 0.1 mg/kg (Rattus norvegicus [7]): 48%; inhibition in vivo at 0.3 mg/kg (Rattus norvegicus [12]): 60%; inhibition in vivo at 0.03 mg/kg (Rattus norvegicus [13]): 58%
CCn1nc(-c2cccc(-c3cc(F)ccc3O)c2)cc(NC(=O)Nc2c(Cl)cncc2Cl)c1=O | – | 8% | 207 nM | 0.88 nM | – | – | – | 14% | – | 0.101 mg/kg | – | 0% | inhibition in vivo at 1 mg/kg (Rattus norvegicus [14]): 51%
CCn1nc(-c2cccc(-c3cccc(C(=O)NC4CC4)c3)c2)cc(NC(=O)Nc2c(Cl)cncc2Cl)c1=O | – | – | 69 nM | 0.3 nM | 10 nM | 120 nM | 33 nM | 43% | 70% | 0.024 mg/kg | 1 | 42% | inhibition in vivo at 1 mg/kg (Rattus norvegicus [14]): 55%
CCn1nc(-c2cccc(-c3ccc(CC(=O)NCCCCCCCN(C)CCO)cc3)c2)cc(NC(=O)Nc2c(Cl)cncc2Cl)c1=O | – | – | 323 nM | 0.57 nM | 61 nM | 94 nM | 86 nM | – | 69% | – | 1.9 | – | ED50 (Rattus norvegicus [16]): 0.091 mg/kg; inhibition in vivo at 0.1 mg/kg (Rattus norvegicus [17]): 23%
CCn1nc(-c2cccc(-c3cccc(C(N)=O)c3)c2)cc(NC(=O)Nc2c(Cl)cncc2Cl)c1=O | – | – | 67 nM | 0.09 nM | – | – | – | 20% | – | 0.067 mg/kg | – | 15% | inhibition in vivo at 1 mg/kg (Rattus norvegicus [14]): 48%
CCn1nc(-c2cccc(-c3cccc(O)c3)c2)cc(NC(=O)Nc2c(Cl)cncc2Cl)c1=O | 3% | 21% | 95 nM | 0.7 nM | 87 nM | 172 nM | 168 nM | 0% | – | 0.416 mg/kg | – | – | inhibition in vivo at 2 mg/kg (Rattus norvegicus [18]): 7%; ED50 (Rattus norvegicus [19]): 0.551 mg/kg
CCn1nc(-c2cccc(-c3ccc(C(=O)O)cc3)c2)cc(NC(=O)Nc2c(Cl)cncc2Cl)c1=O | – | 0% | 373 nM | 0.55 nM | – | – | – | 25% | 50% | – | – | 8% | inhibition in vivo at 1 mg/kg (Rattus norvegicus [5]): 59%; ED50 (Rattus norvegicus [19]): 0.015 mg/kg
CCn1nc(-c2cccc(-c3cccc(C(=O)NCCN4CCOCC4)c3)c2)cc(NC(=O)Nc2c(Cl)cncc2Cl)c1=O | – | – | 59 nM | 0.07 nM | 15 nM | 145 nM | 33 nM | – | 52% | – | 1.1 | – | pKb [8]: 8.3
